The data set in a line: Toxicity liver stage against HepG2, at 10uM. In kind it is cell-based. On the set-up: test concentration 10 uM, cell line HepG2-A16-CD81EGFP. The note with it: human, HepG2-A16-CD81EGFP cells; read-out: INHIBITION
The method, boiled down: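 Uninfected HepG2-A16-CD81EGFP cells, 3 × 10^3 per well, 1536-well, plated on prespotted compound at 10 μM final, parasite-free screening media added to match infected plates; puromycin 10 μM positive, DMSO 0.5% negative; run in parallel with 48 h PbLuc assay at 37 °C, 5% CO2; viability by CellTiter-Glo luminescence, normalized to controls.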
As for `CC(Cc1ccco1)NC(=O)Nc1ccc(S(C)(=O)=O)nc1` (stereo not drawn), the cytotoxicity at 10 µM came out at 3.95%.

`Cn1ccnc1CCNS(=O)(=O)c1cccnc1`: the cytotoxicity at 10 µM is 10.7%.

Consider `Cc1ccc(S(=O)(=O)NC[C@H]2OC[C@@H](NCc3ccccn3)[C@@H]2O)cc1`, for which the cytotoxicity at 10 µM is -52.5%.

As to `Nc1ncncc1-c1noc([C@@H]2CCCN2CCCc2ccccc2)n1`, the cytotoxicity at 10 µM was 1.58%.

Turning to `COc1c[nH]c(C(=O)N2CCN(c3cccc(Cl)c3)CC2)cc1=O`, the cytotoxicity at 10 µM was -1%.

For `O=c1cc2c(nn1CN1CCN(c3ccccc3)CC1)CCCC2`, the cytotoxicity at 10 µM is -9.58%.

For the compound `CCN1CCCC1CNC(=O)Cc1c(C)n[nH]c1-c1ccc(F)cc1` (stereo not drawn), the cytotoxicity at 10 µM is -3.02%.

For the compound `CC1CCN(C(=O)CSc2nc3c(cnn3CCO)c(=O)[nH]2)CC1`, the cytotoxicity at 10 µM is 7.98%.

With `Cc1ccnc(OCC(=O)N2CCCC2)n1`, the cytotoxicity at 10 µM is -10.2%.

Take `Cc1cc(NC(=O)CC2(Cn3cnnn3)CCCCC2)nn1C`: the cytotoxicity at 10 µM amounted to 10.4%.

For `Cc1cc(C)cc(OCn2ccc(C(=O)O)n2)c1`, the cytotoxicity at 10 µM was 6.06%.

Turning to `O=C(c1n[nH]cc1Cl)N1CCOCC1`, the cytotoxicity at 10 µM turned out to be 9.02%.

As to `CCn1nc(C)c2nc(C)nc(NCCCn3cccn3)c21`, the cytotoxicity at 10 µM was found to be 2.38%.

Regarding `CCn1ccc(NC(=O)CCc2c(C)noc2C)n1`, the cytotoxicity at 10 µM was determined as 7.16%.

As for `CN(C)Cc1cnc(C2CN(C(=O)c3ccccc3Cl)CCO2)[nH]1` (stereo not drawn), the cytotoxicity at 10 µM turned out to be 1.07%.

Take `Cc1cc(O)cc(C2CCCN2C(=O)c2ccncc2)n1` (stereo not drawn): the cytotoxicity at 10 µM worked out at 8.16%.

On to `Fc1ccc(Oc2nccnc2C2CCN(C3CCOCC3)CC2)cc1`, for which the cytotoxicity at 10 µM was -2.5%.

Take `COc1cc(C2Nc3cc(Cl)ccc3C3=NCCN32)cc(OC)c1OC` (stereo not drawn): the cytotoxicity at 10 µM is -24.8%.

Consider `CCC(=O)N1CCC(c2nc(O)c3c(n2)CN(C2CCCCC2)CC3)C1` (stereo not drawn), for which the cytotoxicity at 10 µM was -15.7%.

For `CCn1cc(CN2CCC(O)(Cn3ccc4ncccc43)CC2)cn1`, the cytotoxicity at 10 µM is -16.3%.

For the compound `O=C(c1ccc(Cl)cc1)N1CC2(CCNC2)OCc2ccccc21` (stereo not drawn), the cytotoxicity at 10 µM is 9.9%.

As to `O=C(c1cc(Cl)c[nH]1)N(CCCO)Cc1cccnc1`, the cytotoxicity at 10 µM stood at 7.48%.

Regarding `O=C(c1ccc(-c2cccs2)cc1F)N1CCN(CCO)CC1`, the cytotoxicity at 10 µM is -47.3%.

Regarding `CC(=O)Nc1nc(COc2nc(C)no2)cs1`, the cytotoxicity at 10 µM is -16.6%.

Take `CCCn1ccnc1SCC(=O)NC(Cc1ccccc1)C(C)=O` (stereo not drawn): the cytotoxicity at 10 µM was -9.58%.

As for `N#CC1(NC(=O)COC(=O)Cc2cc(Cl)c3c(c2)OCCO3)CCCC1`, the cytotoxicity at 10 µM is 0.935%.

As to `O=C(NCCNS(=O)(=O)c1cccc(Cl)c1)C1CCCO1` (stereo not drawn), the cytotoxicity at 10 µM came to 11.5%.

Turning to `Cc1cc(C(=O)NCC2(N(C)C)CCCC2)c(C)n1-c1cccnc1`, the cytotoxicity at 10 µM is -8.41%.

In the case of `Cc1ncsc1C(=O)NC1CCN(c2ncccc2C#N)CC1`, the cytotoxicity at 10 µM amounted to 2.68%.

`CCc1ccc(C(C)NC(=O)CCc2nc(-c3nnc[nH]3)no2)cc1` (stereo not drawn): the cytotoxicity at 10 µM was -1.98%.

With `COC(=O)N1CCN(Cc2ccccc2C(C)(C)C#N)CC1`, the cytotoxicity at 10 µM is -3.53%.

With `CC(NC(=O)Cn1ccnc1)c1ccc(OCC2CC2)c(F)c1` (stereo not drawn), the cytotoxicity at 10 µM is 0.99%.

As for `FC(F)(F)Sc1ccc(NCc2nnc(C3CC3)o2)cc1`, the cytotoxicity at 10 µM came out at 5.69%.

For the compound `COCCCn1ccc(NCc2cnc(C(C)(C)C)s2)n1`, the cytotoxicity at 10 µM turned out to be 5.91%.

As for `O=C(CCS(=O)(=O)C1CCCC1)NCCc1cccnc1`, the cytotoxicity at 10 µM was 6.86%.

In the case of `CN(CCN1CCOCC1)S(=O)(=O)CC1CCCC1`, the cytotoxicity at 10 µM stood at 10.2%.

With `CC1COCCN1Cc1noc(C(C)(C)C)n1` (stereo not drawn), the cytotoxicity at 10 µM worked out at 5.67%.

In the case of `CO[C@H]1CN(C(=O)OC(C)(C)C)CC1NCc1cc[nH]c1` (stereo partly drawn), the cytotoxicity at 10 µM was -46.6%.

`CC(C)CC(c1nc(-c2cnn(C)c2)no1)N1CCCCC1=O` (stereo not drawn): the cytotoxicity at 10 µM is -42%.

For the compound `Cc1cccc2c(CCNS(=O)(=O)C3CCOC3)c[nH]c12` (stereo not drawn), the cytotoxicity at 10 µM was determined as 12.7%.

As to `Fc1cccc(CCN(c2ccc3nnnn3n2)C2CC2)c1`, the cytotoxicity at 10 µM came to 4.21%.

With `CC(c1ccccc1F)N1CCN(C(=O)Cc2ccncc2)CC1` (stereo not drawn), the cytotoxicity at 10 µM was -2.94%.

Turning to `Cc1cc(CN2CCCC(C)(CO)C2)ccc1F` (stereo not drawn), the cytotoxicity at 10 µM was -20.4%.

Regarding `CC(C)N(C)Cc1cnc2n1CCN(C(=O)c1cccs1)C2`, the cytotoxicity at 10 µM was -74.2%.

As to `O=C(NCc1ccccc1)N1CCn2c(Cn3cccn3)cnc2C1`, the cytotoxicity at 10 µM was -71%.

Take `CN(C)C(=O)N1CCC2(CC1)C(c1cnn(C)c1)CC(=O)N2C` (stereo not drawn): the cytotoxicity at 10 µM is -78.2%.

Consider `c1ccc(OC[C@H]2CCC[C@]23CN(Cc2nccs2)CCO3)nc1`, for which the cytotoxicity at 10 µM is 3.34%.

For `CN1CCN(CC2CC2)C(=O)c2cnc(N3CC[C@@H](O)C3)nc21`, the cytotoxicity at 10 µM stood at 2.19%.

Turning to `C1CCC(c2nc3c(c(N4CCN5CCCC5C4)n2)CCNCC3)C1` (stereo not drawn), the cytotoxicity at 10 µM is -1.1%.

As for `CN(C)C(=O)c1ccc(C2CCCN2C(=O)c2ccccc2N(C)C)s1` (stereo not drawn), the cytotoxicity at 10 µM came out at 18.5%.

For the compound `CCS(=O)(=O)c1ncc(CN2CCN(C)CC2)n1CCc1ccccc1`, the cytotoxicity at 10 µM is 2.44%.

As for `Cc1cccc(C(=O)N2CCCCC2c2nc3cc(F)ccc3[nH]2)n1` (stereo not drawn), the cytotoxicity at 10 µM is -1.99%.

With `CCc1cnc(NCc2nc(COC)no2)nc1`, the cytotoxicity at 10 µM came to 7.36%.

For the compound `CCC1CN(C(=O)c2cc(C(C)=O)c(C)[nH]c2=O)CCN1C(C)C` (stereo not drawn), the cytotoxicity at 10 µM was found to be 6.03%.

For the compound `COc1ccccc1OC1CN(c2ccncc2)C1`, the cytotoxicity at 10 µM is -2.76%.

Take `O=C(Cc1ccc2c(c1)OCO2)N1CCN(c2ccccc2Cl)C(=O)C1`: the cytotoxicity at 10 µM is -0.874%.

Turning to `Cc1nc2c(c(N3CCC(CN4CCCC4=O)CC3)n1)CCNCC2`, the cytotoxicity at 10 µM worked out at 8.64%.

In the case of `COCc1ncc(CN2CCN(C)C(=O)C2C)cn1` (stereo not drawn), the cytotoxicity at 10 µM amounted to 1.31%.

In the case of `CC(Nc1ncnc2sccc12)c1cnn(C)c1` (stereo not drawn), the cytotoxicity at 10 µM was -2.63%.

As for `Cc1nsc(NC(=O)NC2(CN3CCOCC3)CCCC2)n1`, the cytotoxicity at 10 µM came out at 3.89%.

With `O=C1NCC(CN2CCc3onc(-c4ccc(C(F)(F)F)cc4)c3C2)O1` (stereo not drawn), the cytotoxicity at 10 µM came to 2.02%.

Regarding `CCn1c(N)nc2cc(C(=O)NCCc3ccccc3F)cnc21`, the cytotoxicity at 10 µM was -1.83%.

For the compound `CCN1CCN(C(=O)CCC2CCN(C(C)CCC(=O)OC)CC2)CC1` (stereo not drawn), the cytotoxicity at 10 µM worked out at 0.9%.

In the case of `COCc1nnc(C(=O)N2CCC(N3CCCCC3)CC2)o1`, the cytotoxicity at 10 µM was found to be 10.2%.

Regarding `CC(=O)N[C@@H]1CN(Cc2nc3ccccc3[nH]2)C[C@H]1c1ccc(C)o1`, the cytotoxicity at 10 µM amounted to 2.75%.

Take `COCCNC(=O)c1cnc(C)nc1C`: the cytotoxicity at 10 µM is 24.5%.

As for `CN(C)CC1(O)CCN(C(=O)Cc2ccc(Cl)c(Cl)c2)C1` (stereo not drawn), the cytotoxicity at 10 µM is -4%.

Regarding `Cc1cc(C(F)(F)F)nc(CNC(=O)CCC2CCCCN2C)n1` (stereo not drawn), the cytotoxicity at 10 µM is -59%.

As to `COCc1ncc(CN(CCN(C)C)Cc2ccc(C)s2)cn1`, the cytotoxicity at 10 µM is -57.1%.

Take `COC(=O)c1cccc(S(=O)(=O)NC(=O)COC2CCCCC2)c1`: the cytotoxicity at 10 µM was -10.1%.

Turning to `Cc1nc(C)n(CC2CCCN(Cc3cccc4c3OCCO4)C2)n1` (stereo not drawn), the cytotoxicity at 10 µM was -5.23%.

As to `Cc1ccc(C)c(NS(=O)(=O)c2cc3c(c(C(=O)O)c2)OCCO3)c1`, the cytotoxicity at 10 µM is -0.882%.

For `N#Cc1cccc(NC(=O)CCn2nc(-c3cccs3)oc2=O)c1`, the cytotoxicity at 10 µM was -2%.

Regarding `CN(C)c1cc(C(=O)N2CCCN(c3cccnn3)CC2)ccn1`, the cytotoxicity at 10 µM is -8.19%.

As for `Cc1cnn(CC2CCCCN2C(=O)c2ccccc2-n2cccn2)c1` (stereo not drawn), the cytotoxicity at 10 µM was -8.4%.

Consider `Cc1cnn(CC2CCCCN2C(=O)c2ccc3[nH]c(=O)[nH]c3c2)c1` (stereo not drawn), for which the cytotoxicity at 10 µM came to 5.8%.

Regarding `CC(NC(=O)CNCCn1cccn1)c1ccc2c(c1)CCCC2` (stereo not drawn), the cytotoxicity at 10 µM is -11.4%.

With `FC(F)(F)COCCN1CCN(c2ccc3nncn3n2)CC1`, the cytotoxicity at 10 µM is -7.77%.

For the compound `O=C(NCc1cc[nH]n1)N1CCN(c2ccccc2Cl)CC1`, the cytotoxicity at 10 µM was -2.82%.

On to `COc1ccc(C(=O)N(Cc2cnn(C)c2)C(C)C)cc1Br`, for which the cytotoxicity at 10 µM was -9.02%.

Turning to `c1cnnc(N2CCCC2CNCc2ccsc2)c1` (stereo not drawn), the cytotoxicity at 10 µM was -8.9%.

Regarding `Cc1ccc(C)c(OC2CCN(C(=O)c3ccc(C)[nH]c3=O)CC2)c1`, the cytotoxicity at 10 µM stood at 2.87%.

In the case of `Cc1cccc(-c2noc(CN3CCCC(Cn4cncn4)C3)n2)c1` (stereo not drawn), the cytotoxicity at 10 µM is -3.51%.

With `COc1ccc(C(=O)N2CCCCC2Cn2cccn2)c(F)c1` (stereo not drawn), the cytotoxicity at 10 µM is -5.38%.

Consider `c1ccc(OCCCNCCn2cccn2)cc1`, for which the cytotoxicity at 10 µM is -5.46%.

As for `O=C(NCCNc1cnccn1)C1CCN(C(=O)N2CCCC2)CC1`, the cytotoxicity at 10 µM is -0.577%.

As to `CC(C(=O)N1CCN(c2cnccn2)CC1)n1cncn1` (stereo not drawn), the cytotoxicity at 10 µM turned out to be 8.37%.

Consider `CC(C)N1CCC(CNCc2c[nH]nc2C(C)(C)C)C1` (stereo not drawn), for which the cytotoxicity at 10 µM is -2.16%.

For the compound `O=C(c1cnc(C2CC2)s1)N1CCCC(n2cccn2)C1` (stereo not drawn), the cytotoxicity at 10 µM was -13.9%.

For the compound `CCc1nc(CNC(C)Cn2cccn2)cs1` (stereo not drawn), the cytotoxicity at 10 µM was -4.67%.

As for `CCc1nc(C2CCCN(C(=O)c3ccc4c(c3)nnn4C)C2)no1` (stereo not drawn), the cytotoxicity at 10 µM is -3.3%.

With `COCCc1noc(CNCC2CCCN2c2cccnn2)n1` (stereo not drawn), the cytotoxicity at 10 µM amounted to 4.33%.

On to `Cn1cnnc1C1CCCN(C(=O)NCCOc2ccccc2)C1` (stereo not drawn), for which the cytotoxicity at 10 µM was 7.48%.

Turning to `Cc1ccc(OCCCSC2=NCCN2)cc1`, the cytotoxicity at 10 µM was -9.66%.

With `CN(C)C[C@H]1OC[C@@H]2CCN(S(=O)(=O)c3cccs3)C[C@@H]21`, the cytotoxicity at 10 µM amounted to 3.04%.

For the compound `CN(C)C(=O)NC1COC2(CCN(Cc3ccc(Cl)c(F)c3)CC2)C1` (stereo not drawn), the cytotoxicity at 10 µM was -76.4%.

Take `COCCNC(=O)[C@@]12CCO[C@@H]1CCN(Cc1c(C)noc1C)C2`: the cytotoxicity at 10 µM is -2.45%.

On to `CSc1ccc(C(=O)N2C[C@@H]3CC[C@H]2CN(Cc2ccccc2)C3)cc1`, for which the cytotoxicity at 10 µM was -5.49%.

Source of the values: ChEMBL document CHEMBL4513216, “Probing the Open Global Health Chemical Diversity Library for Multistage-Active Starting Points for Next-Generation Antimalarials” (ACS Infect Dis, 2020).
